pEC50: −log10 of the molar value.
Assays:
Hepatitis C virus [1] = assay: Antiviral activity against HCV1b infected in human HuH7 cells assessed as inhibition of viral replication by RT-PCR analysis; format: functional, organism-based, Hepacivirus hominis; conditions: genotype 1b, Huh-7
How it was run: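 Huh7 cells carrying a subgenomic genotype 1b HCV replicon were treated with compound, and HCV RNA replication was measured. HCV RNA and ribosomal RNA were extracted and amplified together, and cytotoxicity in Huh7 was read at the same time. EC50 and EC90 came from dose–response curves of at least four concentrations, each run in triplicate, and are reported as means.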

PBMC = assay: Cytotoxicity against human PBMC after 3 days; format: cell-based; conditions: 72 h
How it was run: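 CC50 was measured in human peripheral blood mononuclear (PBM) cells, the human T-cell-derived CEM line, and African green monkey kidney epithelial Vero cells. Dose–response was fitted from at least four concentrations, each run in triplicate and reported as the mean.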

CCRF-CEM = assay: Cytotoxicity against human CEM cells after 3 days; format: cell-based; conditions: 72 h
Vero = assay: Cytotoxicity against african green monkey Vero cells after 3 days; format: cell-based; conditions: chlorocebus sabaeus, 72 h
[2] = Therapeutic index, ratio of CC50 for human PBMC to EC50 for HCV1b
How it was run: (§1)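 The index is CC50/EC50. EC50 came from Huh7 cells carrying a subgenomic genotype 1b HCV replicon, with HCV RNA quantified by extraction and amplification alongside rRNA. CC50 was measured in PBM, CEM or Vero cells. Each dose–response used at least four concentrations in triplicate, and means were reported.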

[3] = Therapeutic index, ratio of CC50 for human CEM cells to EC50 for HCV1b; format: cell-based, CCRF-CEM; how it was run: as §1
[4] = Therapeutic index, ratio of CC50 for african green monkey Vero cells to EC50 for HCV1b; format: cell-based; how it was run: as §1
Hepatitis C virus [5] = assay: Antiviral activity against HCV1b infected in human assessed as reduction of viral RNA level at 10 mg after 24 hrs; format: functional, Hepacivirus hominis, genotype 1b

Compound | pEC50 (Hepatitis C virus [1]) | CC50 (PBMC) [µM] | CC50 (CCRF-CEM) [µM] | CC50 (Vero) [µM] | EC90 (Hepatitis C virus [1]) [nM] | selectivity ratio [2] | selectivity ratio [3] | selectivity ratio [4] | Activity (Hepatitis C virus [5]) [log10IU/ml]
COC(=O)N[C@H](C(=O)N1CCC[C@H]1c1ncc(-c2ccc(-c3cnc([C@@H]4CCCN4C(=O)[C@@H](NC(=O)OC)C(C)C)[nH]3)cc2)[nH]1)C(C)C | < 9.00 | > 100 | > 100 | > 100 |  |  |  |  | 
COC(=O)N[C@H](C(=O)N1CCC[C@H]1c1ncc(-c2ccc(NS(=O)(=O)c3ccc(-c4cnc([C@@H]5CCCN5C(=O)[C@@H](NC(=O)OC)C(C)C)[nH]4)cc3)cc2)[nH]1)C(C)C | 7.00 | 15 | 13 | > 100 | > 100 |  |  |  | 
COC(=O)N[C@H](C(=O)N1CCC[C@H]1c1ncc(-c2ccc(-c3ccc(-c4ccc(-c5cnc([C@@H]6CCCN6C(=O)[C@@H](NC(=O)OC)C(C)C)[nH]5)cc4)cc3)cc2)[nH]1)C(C)C | 10.59 | > 100 | > 100 | > 100 | 0.09 | > 4e+06 | > 4e+06 | > 4e+06 | 
COC(=O)N[C@H](C(=O)N1CCC[C@H]1c1ncc(-c2ccc(Oc3ccc(-c4cnc([C@@H]5CCCN5C(=O)[C@@H](NC(=O)OC)C(C)C)[nH]4)cc3)cc2)[nH]1)C(C)C | 7.52 | 16 | 16 | 19 | 90 |  |  |  | 
COC(=O)N[C@H](C(=O)N1CCC[C@H]1c1ncc(-c2ccc(-c3ccc(-c4cnc([C@@H]5CCCN5C(=O)[C@@H](NC(=O)OC)C(C)C)[nH]4)cc3)cc2)[nH]1)C(C)C | 11.18 | 19 |  |  | 0.023 |  |  |  | > 3
COC(=O)N[C@H](C(=O)N1CCC[C@H]1c1ncc(-c2ccc(-c3cccc(-c4ccc(-c5cnc([C@@H]6CCCN6C(=O)[C@@H](NC(=O)OC)C(C)C)[nH]5)cc4)c3)cc2)[nH]1)C(C)C | 9.10 | 18 | 3 | > 100 | 2.9 |  |  |  | 
COC(=O)N[C@H](C(=O)N1CCC[C@H]1c1ncc(-c2ccc(-c3ccc(-c4ccc(-c5cnc([C@@H]6CCCN6C(=O)[C@@H](NC(=O)OC)C(C)C)[nH]5)cc4)s3)cc2)[nH]1)C(C)C | 10.00 | 26 | 12 | > 100 | 0.3 |  |  |  | 
COC(=O)N[C@H](C(=O)N1CCC[C@H]1c1ncc(-c2ccc(-c3ccc(-c4ccc(-c5ccc(-c6cnc([C@@H]7CCCN7C(=O)[C@@H](NC(=O)OC)C(C)C)[nH]6)cc5)cc4)cc3)cc2)[nH]1)C(C)C | 9.62 | > 100 | > 100 | > 100 | 1 |  |  |  | 
COC(=O)N[C@H](C(=O)N1CCC[C@H]1c1ncc(-c2ccc(-c3ccc(-c4ccc(-c5cnc([C@@H]6CCCN6C(=O)[C@@H](NC(=O)OC)C(C)C)[nH]5)cn4)cc3)cc2)[nH]1)C(C)C | 9.70 | 5.5 | 31 | 29 | 0.7 |  |  |  | 
COC(=O)N[C@H](C(=O)N1CCC[C@H]1c1ncc(-c2ccc(-c3cn(-c4ccc(-c5cnc([C@@H]6CCCN6C(=O)[C@@H](NC(=O)OC)C(C)C)[nH]5)cc4)nn3)cc2)[nH]1)C(C)C | 9.70 | 18 | 5 | 35 | 0.9 |  |  |  | 
COC(=O)N[C@H](C(=O)N1CCC[C@H]1c1ncc(-c2ccc(-c3ccc(-c4cnc([C@@H]5CCCN5C(=O)[C@@H](NC(=O)OC)C(C)C)[nH]4)s3)cc2)[nH]1)C(C)C | 7.04 | 93 | 48 | 99 | > 100 |  |  |  | 
COC(=O)N[C@H](C(=O)N1CCC[C@H]1c1ncc(-c2ccc(-c3ccc(-c4ccc(-c5cnc([C@@H]6CCCN6C(=O)[C@@H](NC(=O)OC)C(C)C)[nH]5)cc4)nc3)cc2)[nH]1)C(C)C | 10.59 | 3.9 | 2.3 | 6.5 | 0.068 |  |  |  | 
